The text below walks through data of ChEMBL document CHEMBL1147889, “Synthesis of 6- and 9-alkylaminomethyl furoflavones as gastroprotective agents” (2007).

Assay type in all cases: functional, Stomach
For assay [1], the species on record is Rattus norvegicus. Description: Preventive index against ethnol-induced gastric ulcer rat in treated group to control group. Put shortly:
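Preventive index = percentage inhibition of gastric mucosal damage: PI = 100 − (ulcer index of treated group / ulcer index of control group × 100). Ulcer index is the summed caliper-measured lesion lengths, taken 1 h after oral 1 ml 70% ethanol in 36 h fasted rats dosed 1 h before ethanol. Compared by one-way ANOVA.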

The test system of assay [2] is Rattus norvegicus. Description: Gastroprotective activity against ethanol-induced gastric ulcer in fasted rat accessed as number of ulcer at 20 mg/kg, ip. The note with it: route intraperitoneal. An outline of the steps: (§1)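 Rats housed singly, fasted 36 h; test drug given, then 1 h later ulcer induced by oral 1 ml 70% ethanol in distilled water. Killed by cervical dislocation 1 h after ethanol; stomach opened along greater curvature, saline-rinsed, pinned flat. Ulcers counted; each lesion length measured by Vernier caliper, summed as ulcer index. Mean, SD, SE; one-way ANOVA then LSD pairwise test.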

The test system of assay [3] is Rattus norvegicus. Description: Gastroprotective activity against ethanol-induced gastric ulcer in fasted rat accessed as gastric ulcer index at 20 mg/kg, ip. Particulars: route intraperitoneal. Put shortly:
as §1

As to `COc1c2ccoc2cc2oc(-c3ccc(Cl)cc3)cc(=O)c12`, in the assay filed under Rattus norvegicus [1], the Preventive_index came to 34.5. Moreover, the Activity stood at 25.5 in the assay on Rattus norvegicus [2] and 33.2 mm with Rattus norvegicus [3].

The molecule `COc1c2occc2c(OC)c2c(=O)c(CN3CCN(C)CC3)c(-c3cccnc3)oc12` yielded a Preventive_index in the assay listed under Rattus norvegicus [1] of 44.4. Besides, the Activity worked out at 18.8 in the assay on Rattus norvegicus [2] and 28.2 mm with Rattus norvegicus [3].

In the assay filed under Rattus norvegicus [1], `COc1c2ccoc2cc2oc(-c3ccccc3)c(CN3CCOCC3)c(=O)c12` returned a Preventive_index of 41.6. Besides, the figures for the Activity with Rattus norvegicus [2] and in the assay with Rattus norvegicus [3] were 21.8 and 29.6 mm, respectively.

Take `COc1ccc(-c2cc(=O)c3c(OC)c4ccoc4cc3o2)cc1`: the Preventive_index in the assay filed under Rattus norvegicus [1] stood at 52.6. The values for the Activity in the assay on Rattus norvegicus [2] and in the assay on Rattus norvegicus [3] were 19.7 and 24 mm, respectively.

With `O=c1cc(-c2ccccc2)oc2cc3occc3c(O)c12`, the Preventive_index in the assay filed under Rattus norvegicus [1] turned out to be 24.3. Also, the Activity with Rattus norvegicus [2] was 25.5; in the assay with Rattus norvegicus [3] it was 38.3 mm.

The molecule `COc1c2ccoc2c(CN2CCOCC2)c2oc(-c3cccnc3)cc(=O)c12` came in with a Preventive_index in the assay listed under Rattus norvegicus [1] of 19.5. Further, the figures for the Activity in the assay on Rattus norvegicus [2] and in the assay on Rattus norvegicus [3] were 25 and 40.8 mm, respectively.

`COc1c2ccoc2c(CN2CCN(C)CC2)c2oc(-c3cccnc3)cc(=O)c12` showed a Preventive_index in the assay filed under Rattus norvegicus [1] of 41.5. Moreover, the Activity in the assay with Rattus norvegicus [2] is listed as 23.7; in the assay with Rattus norvegicus [3] it was 29.7 mm.

Regarding `O=c1cc(-c2ccc(Cl)cc2)oc2cc3occc3c(O)c12`, in the assay listed under Rattus norvegicus [1], the Preventive_index stood at 33.9. Moreover, the results for the Activity with Rattus norvegicus [2] and in the assay on Rattus norvegicus [3] were 22.2 and 33.5 mm, respectively.

Regarding `O=c1cc(-c2ccc(Cl)cc2)oc2c(CN3CCOCC3)c3occc3c(O)c12`, the Preventive_index in the assay filed under Rattus norvegicus [1] came to 16.1. Also, the Activity in the assay on Rattus norvegicus [2] was determined as 28.5; in the assay on Rattus norvegicus [3] it was 42.5 mm.

Consider `COc1c2ccoc2cc2oc(-c3cccnc3)c(CN(C)C)c(=O)c12`, for which, in the assay listed under Rattus norvegicus [1], the Preventive_index is listed as 38.8. The Activity with Rattus norvegicus [2] is 21.2; with Rattus norvegicus [3], 31 mm.

`COc1c2ccoc2c(CN2CCOCC2)c2oc(-c3ccccc3)cc(=O)c12` showed a Preventive_index in the assay listed under Rattus norvegicus [1] of 21.4. The Activity is recorded as 27.8 with Rattus norvegicus [2] and 39.8 mm in the assay on Rattus norvegicus [3].

`COc1c2ccoc2c(CN2CCOCC2)c2oc(-c3ccc(Cl)cc3)cc(=O)c12`: the Preventive_index in the assay listed under Rattus norvegicus [1] was 26.6. Also, the Activity with Rattus norvegicus [2] is 26; with Rattus norvegicus [3], 37.2 mm.

Molecule `O=c1cc(-c2ccccc2)oc2c(CN3CCOCC3)c3occc3c(O)c12` yielded a Preventive_index in the assay filed under Rattus norvegicus [1] of 26. Moreover, the Activity was determined as 26.5 in the assay with Rattus norvegicus [2] and 37.5 mm in the assay on Rattus norvegicus [3].

Regarding `COc1c2ccoc2cc2oc(-c3ccccc3)cc(=O)c12` [PINNATIN], the Preventive_index in the assay listed under Rattus norvegicus [1] was 31.3. For the same molecule, the Activity with Rattus norvegicus [2] amounted to 23.7; in the assay with Rattus norvegicus [3], 34.8 mm.
